One may read the pIC50 as the IC50 on a negative log10 scale, so that one unit is a factor of ten.

The target in data set [1] is Human immunodeficiency virus type 1 reverse transcriptase (Human immunodeficiency virus 1) (UniProt Q72547). The data set can be described thus: Inhibition of HIV1 reverse transcriptase-mediated viral DNA synthesis at 10 uM by PAGE.
The test system of data set [2] is TZM. The data set can be described thus: Cytotoxicity against human TZM cells up to 10 uM after 48 hrs by XTT assay. (Tetrazolium dyes change colour on reduction, which living cells bring about.)
Data set [3] in a line: Cytotoxicity against human GHOST cells up to 10 uM after 48 hrs by XTT assay.
Data set [4] is described as follows: Cytotoxicity against human Hut/CCR5 cells up to 10 uM after 48 hrs by XTT assay. Conditions: hut/ccr5, 48 h.
The nature of data set [5]: Inhibition of HIV1 reverse transcriptase M41L/D67N/K70R/T215Y/K219Q mutant-mediated viral DNA synthesis in human HOS cells assessed as luciferase activity treated 3 hrs before infection measured after 48 hrs by luminescence assay. Format: cell-based. To be noted: Human immunodeficiency virus 1, HOS. The method in brief: (§1)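 Single-cycle infection with a VSV-G-pseudotyped, Env-deleted HIV-1 luciferase vector carrying wt or NRTI-resistant RT, made by calcium phosphate transfection of 293 cells, harvested at 48 h and diluted 1:5. HOS or HSV-TK-expressing HOS 313 cells were seeded at 4000/well, pretreated with compound for 3 h, then infected for 48 h. Luciferase was normalized to untreated infection of the same RT variant. IC50 came from a four-parameter sigmoidal fit.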

The nature of data set [6]: Inhibition of HIV1 reverse transcriptase M41L/D67N/K70R/T215Y/K219Q mutant-mediated viral DNA synthesis in human HOS-313 cells expressing HSV thymidine kinase assessed as luciferase activity treated 3 hrs before infection measured after 48 hrs by luminescence assay. Format: cell-based. To be noted: Human immunodeficiency virus 1, HOS-313. The method in brief:
as §1

The nature of data set [7]: Inhibition of HIV1 reverse transcriptase SSGR/T215Y mutant-mediated viral DNA synthesis in human HOS cells assessed as luciferase activity treated 3 hrs before infection measured after 48 hrs by luminescence assay. Format: cell-based. Conditions: Human immunodeficiency virus 1, HOS. The method in brief: as §1
A short description of data set [8]: Inhibition of HIV1 reverse transcriptase SSGR/T215Y mutant-mediated viral DNA synthesis in human HOS-313 cells expressing HSV thymidine kinase assessed as luciferase activity treated 3 hrs before infection measured after 48 hrs by luminescence assay. Format: cell-based. Conditions: Human immunodeficiency virus 1, HOS-313. The method in brief: as §1
The target in data set [9] is Human immunodeficiency virus type 1 reverse transcriptase (Human immunodeficiency virus 1) (UniProt Q72547). The data set can be described thus: Ratio of IC50 for inhibition of HIV1 wild type reverse transcriptase-mediated viral DNA synthesis in human HOS cells to IC50 for inhibition of HIV1 wild type reverse transcriptase-mediated viral DNA synthesis in human HOS-313 cells expressing HSV thymidine kinase. Format: cell-based. The method in brief: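 VSV-G-pseudotyped single-round HIV-1 luciferase vector (wt RT) made in 293 cells. HOS or HSV-TK-expressing HOS 313 cells, 4000/well, were pretreated 3 h with compound, infected 48 h, and luminescence read. Activity was normalized to untreated infections, and IC50 was taken from a four-parameter sigmoidal fit in each line.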

The test system of another data set is HIV-1 M:B_Lai. The data set can be described thus: Antiviral activity against HIV1 LAI infected in human TZM cells assessed as inhibition of viral replication. To be noted: Human immunodeficiency virus 1, LAI. Format: functional, organism-based. The gist of the method: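 Single-cycle inhibition assay in TZM (HeLa-derived indicator) cells infected with replication-competent wild-type HIV-1 LAI across a range of compound concentrations; IC50 reported.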

Data set [10] deals with TZM. As to the kind of experiment: Cytotoxicity against human TZM cells at 5% (w/v) after 48 hrs by XTT assay. Format: cell-based. The gist of the method:
(§2)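 Cells (TZM, GHOST, HuT-CCR5) incubated 48 h with five dilutions of compound; XTT substrate then added for a further 4–5 h, and viability read from conversion of the dye by live cells. Hydroxypropyl-β-cyclodextrin served as positive control for killing.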

A short description of data set [11]: Cytotoxicity against human GHOST cells at 5% (w/v) after 48 hrs by XTT assay. Format: cell-based. The method in brief:
as §2

Data set [12] in a line: Cytotoxicity against human Hut/CCR5 cells at 5% (w/v) after 48 hrs by XTT assay. Format: cell-based. To be noted: hut/ccr5, 48 h. The gist of the method: as §2
Data set [13] concerns the target Human immunodeficiency virus type 1 reverse transcriptase (Human immunodeficiency virus 1) (UniProt Q72547). The data set can be described thus: Inhibition of HIV1 reverse transcriptase-mediated viral DNA synthesis at 5 uM using TA template by PAGE in presence of thymidine triphosphate. The gist of the method:
(§3)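 Competition primer-extension: labeled primer on DNA or RNA template of identical sequence (RNA reactions supplemented with RNase inhibitor), HIV-1 RT (1.0 µg), 10.0 µM each dATP/dCTP/dGTP. TTP:analog triphosphate at 1:5 or 1:1, totalling 10.0 µM; 37°, timed intervals, EDTA stop, 15% sequencing gel to score pausing.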

Data set [14] shares this target. The data set can be described thus: Inhibition of HIV1 reverse transcriptase-mediated viral DNA synthesis at 5 uM using UA template by PAGE in presence of thymidine triphosphate. The method in brief: as §3

pIC50: −log10 of the molar value. Active and inactive are the calls of the source. The calls are words filed in the database; no cut-off is given here.

As for `Cc1cn([C@H]2CC[C@@H](COP(=O)(O)OP(=O)(O)OP(=O)(O)O)O2)c(=O)[nH]c1=O`, the inhibition result in data set [1] was “Active”.
In the case of `Cc1cccc2c1OP(=O)(OC[C@H]1C[C@@H](n3cc(C)c(=O)[nH]c3=O)C[C@@H]1O)OC2` (some centres not stated), the Activity entry (in the data set on TZM [2]; in [3]; in data set [4]) was “Non-toxic” each time.
For `Cc1cn([C@H]2C[C@H](O)[C@@H](COP(=O)(O)OP(=O)(O)OP(=O)(O)O)O2)c(=O)[nH]c1=O`, the inhibition entry in data set [1] was “inactive”.
Consider `Cc1cn([C@@H]2C[C@H](CO)[C@@H](O)C2)c(=O)[nH]c1=O`, for which the pIC50 was 5.89 in data set [5]; 6.06 in [6]; 5.34 in [7]; 6.00 in data set [8]; 7.30 in the data set on HIV-1 M:B_Lai. In addition, in [9], the Ratio IC50 was found to be 4. The Activity result (in the data set with TZM [2]; in [3]; in [4]) was “Non-toxic” throughout.
In the case of `Cc1cn([C@H]2C[C@H](N=[N+]=[N-])[C@@H](CO)O2)c(=O)[nH]c1=O` [ZIDOVUDINE], the pIC50 is 7.70 in data set [5] and 7.40 in data set [7].
Consider `CC(O)COC[C@H]1O[C@@H]2O[C@H]3[C@H](O)[C@@H](O)[C@@H](O[C@H]4[C@H](O)[C@@H](O)[C@@H](O[C@H]5[C@H](O)[C@@H](O)[C@@H](O[C@H]6[C@H](O)[C@@H](O)[C@@H](O[C@H]7[C@H](O)[C@@H](O)[C@@H](O[C@H]8[C@H](O)[C@@H](O)[C@@H](O[C@H]1[C@H](O)[C@H]2O)O[C@@H]8COCC(C)O)O[C@@H]7COCC(C)O)O[C@@H]6COCC(C)O)O[C@@H]5COCC(C)O)O[C@@H]4COCC(C)O)O[C@@H]3COCC(C)O` (stereo partly drawn) [2-HYDROXYPROPYL-BETA-CYCLODEXTRIN], for which the Activity (in the data set on TZM [10]; in data set [11]; in [12]) was more than 50% each time.
`Cc1cn([C@@H]2C[C@H](COP(=O)(O)OP(=O)(O)OP(=O)(O)O)[C@@H](O)C2)c(=O)[nH]c1=O`: the inhibition entry in data set [1] and in data set [14] was “Active” in each case. Also, the inhibition entry in [13] was “inactive”.
